Data: ChEMBL document CHEMBL1770101, “Synthesis, anti-inflammatory activity and COX-1/COX-2 inhibition of novel substituted cyclic imides. Part 1: Molecular docking study” (Eur J Med Chem, 2011)

How the values were obtained:
[1] = molecular target: T1, Prostaglandin G/H synthase 1 (Ovis aries, UniProt P05979); assay: Inhibition of ovine COX1 after 5 mins by enzyme immunoassay
T1 sequence (P05979 whole entry): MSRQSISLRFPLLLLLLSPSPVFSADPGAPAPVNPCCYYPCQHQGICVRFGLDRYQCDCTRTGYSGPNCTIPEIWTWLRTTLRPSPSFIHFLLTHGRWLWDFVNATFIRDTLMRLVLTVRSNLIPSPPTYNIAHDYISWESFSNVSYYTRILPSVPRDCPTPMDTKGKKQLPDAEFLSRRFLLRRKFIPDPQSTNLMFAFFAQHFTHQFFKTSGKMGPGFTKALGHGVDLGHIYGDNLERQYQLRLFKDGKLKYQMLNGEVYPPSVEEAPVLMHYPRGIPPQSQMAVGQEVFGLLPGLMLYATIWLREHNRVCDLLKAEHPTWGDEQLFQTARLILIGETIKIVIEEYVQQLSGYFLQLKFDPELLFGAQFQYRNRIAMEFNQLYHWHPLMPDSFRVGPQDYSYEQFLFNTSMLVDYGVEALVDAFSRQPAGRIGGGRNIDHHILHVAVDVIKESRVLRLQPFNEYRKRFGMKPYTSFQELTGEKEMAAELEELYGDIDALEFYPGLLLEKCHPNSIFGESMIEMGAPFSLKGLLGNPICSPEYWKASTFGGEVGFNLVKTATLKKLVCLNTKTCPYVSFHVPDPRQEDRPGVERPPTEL

[2] = system: Rattus norvegicus; assay: Antiinflammatory activity in Sprague-Dawley rat assessed as inhibition of carrageenan-induced paw edema at 100 mg/kg, ip after 2 hrs by plethysmometer; type: functional; conditions: route intraperitoneal
In short: (§1)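 Male Sprague-Dawley rats (250 g), fasted at least 16 h with free access to water, six per group. Test compound given IP at 100 mg/kg as 1 mL suspension in 0.5% methyl cellulose.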

[3] = system: Rattus norvegicus; assay: Antiinflammatory activity in ip dosed Sprague-Dawley rat assessed as inhibition of carrageenan-induced paw edema after 2 hrs by plethysmometer; type: functional
In short: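 Male Sprague-Dawley rats (250 g), fasted at least 16 h with water available, six per group. Compounds dosed IP as 1 mL suspension in 0.5% methyl cellulose. Paw volume measured by water displacement plethysmometer before and after treatment. % inhibition = (1 − D/C) × 100 versus controls.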

[4] = system: Rattus norvegicus; assay: Antiinflammatory activity in Sprague-Dawley rat assessed as inhibition of carrageenan-induced paw edema at 100 mg/kg, ip after 1 hr by plethysmometer; type: functional; conditions: route intraperitoneal; in short: as §1

| IC50 [1] [µM] | Compound | inhibition in vivo at 100 mg/kg [2] [%] | ED50 [3] [mg/kg] | inhibition in vivo at 100 mg/kg [4] [%] |
| --- | --- | --- | --- | --- |
| > 100 | COc1cc(N2C(=O)c3c(Cl)c(Cl)c(Cl)c(Cl)c3C2=O)cc(OC)c1OC | 53 | 212 |  |
| > 100 | COc1cc(N2C(=O)C3C(C2=O)C2(Cl)C(Cl)=C(Cl)C3(Cl)C2(Cl)Cl)cc(OC)c1OC (stereo not drawn) | 34 |  | 36 |
| > 100 | O=C1c2cc(Cl)c(Cl)cc2C(=O)N1c1cc(Cl)c(Cl)c(Cl)c1 | 65 | 187 | 75 |
| > 100 | O=C1C2C(C(=O)N1c1cc(Cl)c(Cl)c(Cl)c1)C1(Cl)C(Cl)=C(Cl)C2(Cl)C1(Cl)Cl (stereo not drawn) | 37 |  | 23 |
| > 100 | COc1cc(N2C(=O)c3ccc(C)cc3C2=O)cc(OC)c1OC | 94 | 107 | 84 |
| > 100 | CC(C)(C)c1ccc2c(c1)C(=O)N(c1cc(Cl)c(Cl)c(Cl)c1)C2=O | 60 | 195 | 35 |
|  | O=C(O)Cc1ccccc1Nc1c(Cl)cccc1Cl [DICLOFENAC] | 89 | 114 | 88 |
| > 100 | COc1cc(-n2c(=O)c3ccccc3c3ccccc3c2=O)cc(OC)c1OC | 84 | 120 | 86 |
| 36.1 | O=C1c2ccc([N+](=O)[O-])cc2C(=O)N1c1cc(Cl)c(Cl)c(Cl)c1 | 79 | 122 | 79 |
| > 100 | O=C1[C@H]2CC=CC[C@H]2C(=O)N1c1cc(Cl)c(Cl)c(Cl)c1 |  |  |  |
| 40 | COc1cc(N2C(=O)c3ccc([N+](=O)[O-])cc3C2=O)cc(OC)c1OC | 94 | 105 | 87 |
| > 100 | O=c1c2ccccc2c2ccccc2c(=O)n1-c1cc(Cl)c(Cl)c(Cl)c1 | 72 | 150 | 75 |
| > 100 | COc1cc(N2C(=O)c3cc(Cl)c(Cl)cc3C2=O)cc(OC)c1OC | 80 | 186 | 59 |
| > 100 | COc1cc(N2C(=O)CCC2=O)cc(OC)c1OC | 40 |  | 20 |
| > 100 | Cc1ccc2c(c1)C(=O)N(c1cc(Cl)c(Cl)c(Cl)c1)C2=O | 65 | 183 | 36 |
| > 100 | O=C1c2c(Br)c(Br)c(Br)c(Br)c2C(=O)N1c1cc(Cl)c(Cl)c(Cl)c1 |  |  |  |
| > 100 | COc1cc(N2C(=O)c3c(Br)c(Br)c(Br)c(Br)c3C2=O)cc(OC)c1OC | 55 | 213 | 42 |
| > 100 | COc1cc(N2C(=O)[C@H]3CC=CC[C@H]3C2=O)cc(OC)c1OC |  |  |  |
| > 100 | COc1cc(N2C(=O)c3cccc4cccc(c34)C2=O)cc(OC)c1OC | 91 | 117 | 86 |
| > 100 | COc1cc(N2C(=O)c3ccccc3C2=O)cc(OC)c1OC | 67 | 185 | 43 |
| > 100 | O=C1CCC(=O)N1c1cc(Cl)c(Cl)c(Cl)c1 | 33 |  | 30 |
| > 100 | O=C1c2c(Cl)c(Cl)c(Cl)c(Cl)c2C(=O)N1c1cc(Cl)c(Cl)c(Cl)c1 | 45 | 229 | 44 |
| > 100 | O=C1c2cccc3cccc(c23)C(=O)N1c1cc(Cl)c(Cl)c(Cl)c1 | 88 | 115 | 79 |
| > 100 | O=C1c2ccccc2C(=O)N1c1cc(Cl)c(Cl)c(Cl)c1 | 70 | 172 | 49 |
| > 100 | COc1cc(N2C(=O)c3ccc(C(C)(C)C)cc3C2=O)cc(OC)c1OC | 89 | 146 | 60 |
| > 100 | COc1cc(N2C(=O)c3nccnc3C2=O)cc(OC)c1OC | 84 | 123 | 72 |
| > 100 | O=C1c2nccnc2C(=O)N1c1cc(Cl)c(Cl)c(Cl)c1 | 73 | 175 | 47 |
